Measured values reported in ChEMBL document CHEMBL4513216, “Probing the Open Global Health Chemical Diversity Library for Multistage-Active Starting Points for Next-Generation Antimalarials” (ACS Infect Dis, 2020).

Experiment: Toxicity liver stage against HepG2, at 10uM
Type: cell-based
Design: test concentration 10 uM, cell line HepG2-A16-CD81EGFP
Settings: human, HepG2-A16-CD81EGFP cells; read-out: INHIBITION
In short: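 Uninfected HepG2-A16-CD81EGFP cells, 3 × 10^3 per well, 1536-well, plated on prespotted compound at 10 μM final, parasite-free screening media added to match infected plates; puromycin 10 μM positive, DMSO 0.5% negative; run in parallel with 48 h PbLuc assay at 37 °C, 5% CO2; viability by CellTiter-Glo luminescence, normalized to controls.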

Going from `O=C1NC2(CCN(CCc3ccccc3)CC2)CC1c1ccccc1` (stereo not given) to `OCC1(O)CCCN(Cc2ccccc2OCCc2ccccc2)CC1` (stereo not given), the cytotoxicity at 10 µM rises from -48.6% to -45.4%.

Compared with `O=C(Nc1ccccc1N1CCOC1=O)N1CCSCC1`, `O=C(Cc1ccccc1F)N1CCN(Cc2noc(C3CC3)n2)CC1` is lower in cytotoxicity at 10 µM: 3.15% for the first, -2.21% for the second.

Compared with `CCc1nnc(CN(C)C(=O)C(CC)n2c(CC)nc3ccccc32)o1` (stereo not given), `O=C(NCCO)c1coc(Cn2cnc3ccccc32)n1` is lower in cytotoxicity at 10 µM: -4.27% for the first, -4.48% for the second.

First: c1ccc(CCCN2CCCN(c3ncnc4[nH]ccc34)CC2)cc1
Second: CN(C)Cc1ccccc1CN(C)c1ncnc2[nH]ccc12
The cytotoxicity at 10 µM of the first is lower: -5.86% for the first, 8.11% for the second.

First: COCCN1CCN(Cc2ccc(Cl)cc2)[C@H]2CS(=O)(=O)C[C@H]21
Second: COc1ccc(CN2CCC3(CC2)CCN(CC2CC2)C3=O)cc1
The cytotoxicity at 10 µM of the first is lower: -4.01% for the first, 8.18% for the second.

Compared with `CC(C)N1CCC(CC(=O)NC(C(=O)O)c2cc(F)ccc2F)CC1` (stereo not given), `Fc1ccc(-c2noc3c2CN(CC2CC2)CC3)cc1F` is lower in cytotoxicity at 10 µM: 1.18% for the first, -6.39% for the second.

Compared with `CC(=O)c1cc(CN2C[C@@H](NS(=O)(=O)N(C)C)[C@H](C(C)C)C2)cs1`, `CN(C)C(=O)C1CN(Cc2ccsc2)Cc2ccnn2C1` (stereo not given) is higher in cytotoxicity at 10 µM: -7.79% for the first, -6.75% for the second.

First: CCC(=O)c1ccc(OCC(=O)NCC2CC(CC)=NO2)cc1 (stereo not given)
Second: COc1ccc(COCC(O)CNC(=O)c2ccc(C)c(F)c2)cc1 (stereo not given)
The cytotoxicity at 10 µM of the first is lower: -41.7% for the first, -0.584% for the second.

First: CCNC(=O)C1CCN(c2cc(CC)nc3ccnn23)C1 (stereo not given)
Second: CCc1cnc(CN(C)C2CCN(CC(=O)Nc3nccs3)C2)o1 (stereo not given)
The cytotoxicity at 10 µM of the first is higher: -8.24% for the first, -18.7% for the second.

Going from `O=C(CCCc1cn[nH]c1)N1C[C@@H](CN2CCCCCC2)[C@@H](CO)C1` to `COc1cc(N2C[C@H]3CCN(CCN4CCCC4)C[C@H]3C2)ncn1`, the cytotoxicity at 10 µM rises from 1.52% to 12%.

First: COCCCC1CCCCN1C(=O)c1ccc(SCCO)cc1 (stereo not given)
Second: CC(C)CN(C)c1ccc(C(=O)N2CCCC2c2cnn(C)c2)cn1 (stereo not given)
The cytotoxicity at 10 µM of the first is lower: -50% for the first, -6.95% for the second.

First: CC(C1CCN(Cc2c(Cl)cncc2Cl)CC1)N1CCOCC1 (stereo not given)
Second: CC(C)c1nccc(CN2CCC(c3nc4ccccc4n3C)CC2)n1
The cytotoxicity at 10 µM of the first is lower: -8.68% for the first, 7.23% for the second.

Compared with `COc1cccc(Cl)c1C(C(=O)O)N(C)Cc1nnc(C)o1` (stereo not given), `Cc1ccc(NC(=O)N(C)Cc2cnn(C)c2)cc1OCC(F)F` is higher in cytotoxicity at 10 µM: -23.4% for the first, -0.243% for the second.

First: OC(CNc1nc(C2CCCC2)nc2c1CCNCC2)C(F)(F)F (stereo not given)
Second: Fc1ccccc1Cn1c(C2CCNCC2)cc2cccnc21
The cytotoxicity at 10 µM of the first is lower: -4.78% for the first, 1.25% for the second.

Compared with `CCc1nnc(CNC(=O)CCN2CCN(c3cccc(C)c3)CC2)s1`, `CCn1cc(CN2CCCN(C(=O)CCn3cc(C)cn3)CC2)cn1` is lower in cytotoxicity at 10 µM: -1.82% for the first, -2.11% for the second.

Going from `CC(COc1ccccc1)NS(C)(=O)=O` (stereo not given) to `CS(=O)(=O)N[C@@H]1CCN(Cc2cccnc2)[C@H]1Cc1ccccc1`, the cytotoxicity at 10 µM falls from -4.05% to -74.5%.

Going from `CN(C)CCN1CC(C(=O)N(C)Cc2cc3cc(F)ccc3[nH]2)CC1=O` (stereo not given) to `Cc1ccc(C(=O)NCC(O)c2cccc(F)c2)c(=O)[nH]1` (stereo not given), the cytotoxicity at 10 µM falls from -1.03% to -2.83%.

Compared with `Cc1ccc(NC(=O)CNC(C)Cc2ccsc2)cc1F` (stereo not given), `Cc1ccc(C)c(S(=O)(=O)NC(=O)c2ccc(C)[nH]c2=O)c1` is lower in cytotoxicity at 10 µM: 9.17% for the first, -1.07% for the second.

First: CSCCNC(=O)c1ccc(OC2CCN(CC(C)(C)C)CC2)c(Cl)c1
Second: CC1Cc2cc(-c3cncn3CC(=O)NC(C)(C)C)ccc2N1C (stereo not given)
The cytotoxicity at 10 µM of the first is higher: -10.9% for the first, -40.5% for the second.

First: O=C1CN(c2ccc(CNC(=O)NCCO)cc2)CCN1
Second: CC(NC(=O)NCCCO)c1ccc2c(c1)OCCO2 (stereo not given)
The cytotoxicity at 10 µM of the first is higher: -2.38% for the first, -2.92% for the second.

First: CCn1ccnc1CN1CCN(CCOc2ccc(C#N)cc2)CC1
Second: Cn1cnc2c1CCN(CCS(=O)(=O)c1ccc(Cl)cc1)C2
The cytotoxicity at 10 µM of the first is higher: -3.75% for the first, -6.67% for the second.

First: CN(C(=O)Cc1ccccc1F)C1CCN(c2ccccn2)CC1
Second: Fc1cccc(CN2CCC(c3cc4ncccc4cn3)CC2)c1F
The cytotoxicity at 10 µM of the first is higher: -0.644% for the first, -7.62% for the second.

Going from `CC(C)c1cc(NC(=O)CN2CCCC2c2noc(C(C)C)n2)on1` (stereo not given) to `Cc1cnc(N2CCC[C@@H]3CN(CC(=O)N(C)C)C[C@@H]32)nc1`, the cytotoxicity at 10 µM rises from -3.84% to 11.4%.

Compared with `CN(C(=O)CN1CCOC(Cn2cccn2)C1)c1nccs1` (stereo not given), `CCOCC1CN(CC2CC2)Cc2nn(C)cc21` (stereo not given) is lower in cytotoxicity at 10 µM: -14.2% for the first, -76% for the second.

First: O=C(N[C@@H]1CN[C@H]2CCCO[C@H]21)c1cnccn1
Second: Cc1cccc(C(=O)N2CCC[C@]3(C[C@@H](OCC4CC4)CO3)C2)n1
The cytotoxicity at 10 µM of the first is higher: 6.38% for the first, -82.9% for the second.

Going from `CCOc1cc2c(cc1CNC(Cc1cccs1)c1nccs1)OCO2` (stereo not given) to `CCc1ccc(CN(CCCn2ccnc2)Cc2ccc(C)s2)o1`, the cytotoxicity at 10 µM falls from 7.15% to 3.86%.

Going from `Cc1nc2sccn2c1CNC1(c2ccccc2F)CCCC1` to `CCC(CC)NC(=O)c1ncn2c1CN(CC)S(=O)(=O)c1ccccc1-2`, the cytotoxicity at 10 µM falls from 11.3% to -85.1%.

`CCn1nnc2c1C(COCCN(C)C)CN(S(=O)(=O)CC)C2` (stereo not given) showed a cytotoxicity at 10 µM of -4.38%.
